GPR7 antag: human neuropeptides B/W receptor 1 antagonism. P48145. GPR7-expressing cells, fluorescence antagonist assay. inhibition, % at 4.4 µM. hit rate 1.1% among 290,000; in the data active means inhibition above about 16%, passing the limit was not always enough;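 further: cells stimulated with the agonist NPW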
DAGLB inh: diacylglycerol lipase beta (human) inhibition. HEK293T DAGLB membrane lysate, EnzChek fluorogenic substrate. hit rate 0.059% among 340,000. AID 504411. inhibition, % at 5.17 µM. Q8NCG7; in the data active means inhibition above about 34%
TAAR1 ag: agonists of human TAAR1; activation, % at 3 µM; CHO RD-HGA16 TAAR1, Fluo-8 calcium fluorescence; vehicle wells 0%, saturating PEA agonist 100%; hit rate 0.99% among 360,000; AID 624467; Q96RJ0;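 active means activation above the mean activation of all test compounds in the run plus 3 SD, cut at about 38% in these data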
Target sequence (Q96RJ0 whole entry, looked up): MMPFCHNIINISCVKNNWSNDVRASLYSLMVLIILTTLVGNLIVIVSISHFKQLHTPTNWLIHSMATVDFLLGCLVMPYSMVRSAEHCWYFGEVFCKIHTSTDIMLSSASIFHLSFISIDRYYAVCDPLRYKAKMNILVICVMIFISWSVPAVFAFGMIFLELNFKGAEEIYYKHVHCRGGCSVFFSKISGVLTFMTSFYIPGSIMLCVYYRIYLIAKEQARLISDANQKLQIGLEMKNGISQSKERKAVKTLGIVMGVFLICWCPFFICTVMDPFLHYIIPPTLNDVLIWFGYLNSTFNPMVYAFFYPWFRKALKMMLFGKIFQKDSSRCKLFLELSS
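Assay system: CHO-derived RD-HGA16 cells with stable Gα16 and human TAAR1; timing: 17-24 h seeding, 75 min 37 °C dye, 30 min RT; read-out: % activation from peak over basal fluorescence ratio, DMSO-to-PEA scaled; measured by: kinetic Fluo-8 calcium fluorescence; benchmarks: low control DMSO, high control PEA (EC100); doses: 3 µM single concentration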
MPTP inh: permeability transition pore inhibition | isolated mouse mitochondria, Ca2+ swelling absorbance, 30 min | inhibition, % at 10 µM | hit rate 1.4% among 360,000;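 active means inhibition of 50% or more, scaled per plate between neutral and stimulator controls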
TAAR1 antag: antagonists of human TAAR1. hit rate 1.5% among 360,000. AID 624466. CHO RD-HGA16 TAAR1, Fluo-8 calcium fluorescence, antagonist. inhibition, % at 3 µM;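 active means inhibition above a per-plate cutoff, the mean inhibition of test compounds on that plate plus 3 SD, cut at about 49% in these data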
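System: RD-HGA16 CHO cells with stable hTAAR1 and Gα16 | Probe or stimulus: EC80 β-phenethylamine stimulus | Dosing: 3 µM, single point | Times: Dye loading 75 min at 37 °C, then 30 min room temperature | Measured by: Fluo-8 calcium-sensitive fluorescence | Read-out basis: % inhibition of agonist calcium response | Replicates: n of 1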
MPTP counter: membrane potential counter-screen of mitochondrial pore inhibitors; shares compounds with MPTP inh; isolated mitochondria, Rhodamine 123 fluorescence; inhibition, % at 10 µM; hit rate 78% among 5,000
nonsel antag count: nonselective antagonism, TAAR1 counter-screen. counterscreen cell line, calcium fluorescence, antagonist mode. AID 651780. inhibition, % at 3 µM. shares compounds with TAAR1 antag. hit rate 77% among 2,400;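 further: CHO-Ga16 host cells stimulated with ATP at an EC80 level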
TAAR1 ant conf: human TAAR1 antagonism, confirmed; inhibition, % at 3 µM; shares compounds with TAAR1 antag; hit rate 40% among 2,400; TAAR1-expressing cells, fluorescence antagonist read-out; in the data active means inhibition above about 49%;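 further: CHO-Ga16 host cells challenged with agonist PEA near its EC80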
Ga16 nonsel ag: nonselective Ga16 agonist in TAAR1 antagonist counter-screen. shares compounds with TAAR1 antag. Ga16-expressing cells, calcium fluorescence, agonist counterscreen. activation, % at 3 µM. hit rate 18% among 2,400. AID 651953; in the data active means activation above about 12%
TAAR1 ag count: activates human TAAR1 in antagonist counter-screen | shares compounds with TAAR1 antag | hTAAR1 cell line, fluorescence activation, agonist mode | activation, % at 3 µM | hit rate 2% among 2,400 | AID 651955; in the data active means activation above about 37%;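 further: CHO cells stably expressing TAAR1 with calcium dye readout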
Each line names hits and unclear results; the compound was inactive in the other large screens (follow-up assays come after a bar, where shown). Rows were chosen to be rich in hits. Some 4% of all compounds tested hit in one or more screens of this group. Unless noted, no stated cut-off is given here; in the data, active means inhibition above about 22%; inactive means the rest.

CCCCNCc1cc2ccccc2o1	TAAR1 antag 103 | nonsel antag count inactive | TAAR1 ant conf inactive | Ga16 nonsel ag inactive | TAAR1 ag count inactive
Cc1ccc(C(C)C)c(OCCNC(=O)c2ccccc2O)c1	MPTP inh 88, TAAR1 antag 58 | MPTP counter 83 | nonsel antag count inactive | TAAR1 ant conf inactive | Ga16 nonsel ag inactive | TAAR1 ag count inactive
Fc1cccc(NC(=S)NNc2c3ccccc3nc3ccccc23)c1	MPTP inh 92, TAAR1 antag 53 | MPTP counter 46 | nonsel antag count 40 | TAAR1 ant conf inactive | Ga16 nonsel ag inactive | TAAR1 ag count inactive
OC(c1ccccc1)(c1nc(/C=C/c2ccc(C(F)(F)F)cc2)cs1)C(F)(F)F (centres undefined)	none (no result: GPR7 antag, DAGLB inh)
O=C(CNC(=O)C1CCCCC1)OC(C(=O)c1ccccc1)c1ccccc1 (centres undefined)	none (no result: GPR7 antag)
CC1CCCN(c2ccc(C(=O)Nc3ccc4c(c3)OCO4)cc2[N+](=O)[O-])C1 (centres undefined)	MPTP inh 58, TAAR1 antag 70 | MPTP counter 43 | nonsel antag count 25 | TAAR1 ant conf 73 | Ga16 nonsel ag inactive | TAAR1 ag count inactive
CC(C)Nc1nnc(SCC(=O)Nc2ccc3c(c2)C(=O)c2ccccc2C3=O)s1	TAAR1 antag 68 | nonsel antag count 47 | TAAR1 ant conf 59 | Ga16 nonsel ag 15 | TAAR1 ag count inactive
CCOC(=O)c1cc(-c2nnc(SCC(=O)Nc3ccc(F)cc3)o2)c(C)nc1C	TAAR1 antag 54 | nonsel antag count inactive | TAAR1 ant conf inactive | Ga16 nonsel ag inactive | TAAR1 ag count inactive
CC(=NOC(=O)c1ccc(I)cc1)c1nccs1	none (no result: GPR7 antag, DAGLB inh)
Cc1cccc(NC(=O)CNC(=O)[C@@H](Cc2ccccc2)NC(=O)[C@H]2O[C@@H](n3ccc(=O)[nH]c3=O)[C@H](O)[C@@H]2O)c1C	none (no result: GPR7 antag, DAGLB inh, MPTP inh)
COC(=O)c1c(C(=O)OC)c2ccccn2c1C(=O)c1ccc([N+](=O)[O-])cc1	none
COc1cccc(C(=O)Nc2cccc(NC(=O)c3ccccc3Cl)c2)c1	TAAR1 antag 67.7 | nonsel antag count inactive | TAAR1 ant conf inactive | Ga16 nonsel ag inactive | TAAR1 ag count inactive
Cc1ccc(Cl)cc1-c1cc(C(=O)NCc2ccc(C(F)(F)F)cc2)[nH]n1	MPTP inh 52, TAAR1 antag 77 (no result: GPR7 antag, DAGLB inh) | MPTP counter 96 | nonsel antag count 42 | TAAR1 ant conf 66 | Ga16 nonsel ag 32 | TAAR1 ag count 58
Cc1nn(-c2ccc(F)cc2)c2nc(N)c(C#N)c(-c3cccs3)c12	none
Cc1c(Cl)cnc(NC(=O)COC(=O)c2ccc3c(c2)OCO3)c1Cl	none
O=C(c1cc(C(=O)NCCc2ccccc2)c(=O)n(CCc2ccccc2)c1)c1cc(Cl)ccc1O	MPTP inh 98, TAAR1 antag 65 | MPTP counter 79 | nonsel antag count 38 | TAAR1 ant conf 61 | Ga16 nonsel ag inactive | TAAR1 ag count inactive
O=S(=O)(/N=C(\c1ccc(Cl)cc1)N1CCOCC1)c1ccccc1	none

Screens deposited in PubChem by several laboratories.
